Screens (PubChem BioAssay)
The list is not random: actives were taken first. Their share in the collection is about 3.9%.
ANO1 block = mouse TMEM16A channel inhibition, primary screen; Q8BHY3; HEK293 TMEM16A/YFP iodide influx fluorescence, ionomycin; normalized B-score (activity score, 25-100; higher = stronger inhibition) at 10 µM; 1.2% of 310,000 active;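 active = ratio plate-corrected score three or more library SD toward inhibition, starting fluorescence score within five deviations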;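 also: score derived from kinetic fluorescence span divided by baseline fluorescence per well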
Target sequence (Q8BHY3 whole entry, looked up): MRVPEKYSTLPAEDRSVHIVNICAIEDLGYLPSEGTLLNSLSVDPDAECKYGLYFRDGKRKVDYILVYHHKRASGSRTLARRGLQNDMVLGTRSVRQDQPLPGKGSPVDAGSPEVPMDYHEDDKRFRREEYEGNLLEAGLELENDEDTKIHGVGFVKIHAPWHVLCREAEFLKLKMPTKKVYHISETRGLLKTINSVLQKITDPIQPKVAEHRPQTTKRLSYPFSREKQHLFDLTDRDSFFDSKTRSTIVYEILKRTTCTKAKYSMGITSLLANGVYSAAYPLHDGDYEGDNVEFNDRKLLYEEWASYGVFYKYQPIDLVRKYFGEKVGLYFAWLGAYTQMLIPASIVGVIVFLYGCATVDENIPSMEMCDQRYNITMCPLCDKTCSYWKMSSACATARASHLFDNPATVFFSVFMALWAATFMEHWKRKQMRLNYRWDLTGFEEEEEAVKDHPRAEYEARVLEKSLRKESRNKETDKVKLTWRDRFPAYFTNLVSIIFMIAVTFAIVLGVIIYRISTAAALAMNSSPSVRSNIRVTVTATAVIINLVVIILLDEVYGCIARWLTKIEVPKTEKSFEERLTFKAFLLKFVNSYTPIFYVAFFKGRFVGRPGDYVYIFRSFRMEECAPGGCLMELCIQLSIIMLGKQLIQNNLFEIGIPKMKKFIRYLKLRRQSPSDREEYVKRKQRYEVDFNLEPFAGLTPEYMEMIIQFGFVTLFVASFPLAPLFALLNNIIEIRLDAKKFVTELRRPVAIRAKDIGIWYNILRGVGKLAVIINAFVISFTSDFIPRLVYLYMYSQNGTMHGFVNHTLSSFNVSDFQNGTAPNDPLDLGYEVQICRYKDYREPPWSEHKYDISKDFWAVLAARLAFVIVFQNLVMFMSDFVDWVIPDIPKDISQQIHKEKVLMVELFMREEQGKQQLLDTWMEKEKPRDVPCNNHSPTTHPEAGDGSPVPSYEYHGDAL
TAAR1 ag = agonists of human TAAR1. activation, % at 3 µM. CHO RD-HGA16 TAAR1, Fluo-8 calcium fluorescence; vehicle wells 0%, saturating PEA agonist 100%. AID 624467. 0.99% of 360,000 active;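 active = activation above the mean activation of all test compounds in the run plus 3 SD, cut at about 38% in these data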
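test system = CHO RD-HGA16 cells carrying human TAAR1 plus Gα16 | schedule = 17-24 h seeding, 75 min 37 °C dye, 30 min RT | compound dosing = 3 µM single concentration | control set = DMSO and PEA EC100 | replicates = n 1 | signal = Fluo-8 fluorescence, 5 s baseline then 140 s kinetic read | measure = percent activation vs PEA EC100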
ANO1 activ = activators or potentiators of mouse TMEM16A chloride channel | Q8BHY3 | HEK293 TMEM16A/YFP-H148Q/I152L, iodide quench fluorescence; stronger effect = lower value | B-score at 10 µM | 0.3% of 340,000 active | AID 623877;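 active = fluorescence-ratio B-score plate-corrected deviation score at least 3 library SD below zero, with starting fluorescence score within 5 deviations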;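 also: channel opened by trigger with iodide after compound preincubation; score built on the fluorescence ratio of max minus min over baseline; more negative score means more quench and so TMEM16A activation or potentiation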
CRFBP-R2 agonist = CRF-BP/CRF-R2 complex agonism; HEK293 CRF-R2/CRF-BP, calcium dye fluorescence (FLIPR); percent of saturating CRF peptide response; activation, % at 13.2 µM; 0.46% of 350,000 active;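 active = activation of at least 50%, plus an integration ratio under a set limit after plate pattern correction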;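 also: plate controls were neutral control wells without compound for no effect and CRF at EC100 for full effect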
TAAR1 antagonist = antagonists of human TAAR1. CHO RD-HGA16 TAAR1, Fluo-8 calcium fluorescence, antagonist. inhibition, % at 3 µM. 1.5% of 360,000 active;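 active = inhibition above a per-plate cutoff, the mean inhibition of test compounds on that plate plus 3 SD, cut at about 49% in these data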;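 also: 0% = DMSO plus EC80 beta-PEA response and 100% = DMSO alone without agonist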
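Test system: hTAAR1-expressing CHO RD-HGA16 cells, Gα16-coupled; Probe or stimulus: EC80 β-phenethylamine stimulus; Compound dosing: single nominal final test compound concentration of 3 µM; Timing: 140 s kinetic read after compound, 140 s after agonist; Signal: Fluo-8 calcium-sensitive fluorescence; Measure: % inhibition of agonist calcium response; Controls: DMSO and EC80 PEA controls.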
CRFBP-R2 block = blocks CRF-induced signaling of the CRF-BP/CRF-R2 complex. inhibition, % at 11.8 µM. HEK293 CRF-R2/CRF-BP, CRF-induced calcium fluorescence. AID 588475. 0.59% of 350,000 active;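 active = inhibition of the ligand-induced calcium signal above about 50% at the single tested concentration, limit read from the data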
nonsel antag count = nonselective antagonism, TAAR1 counter-screen | shares compounds with TAAR1 antagonist | counterscreen cell line, calcium fluorescence, antagonist mode | inhibition, % at 3 µM | 77% of 2,400 active; in the data active = inhibition above about 22%;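 also: CHO-Ga16 host cells stimulated with ATP at an EC80 level; 0% = agonist EC80 plus vehicle and 100% = vehicle without agonist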
TAAR1 antag conf = confirmation of human TAAR1 antagonists | shares compounds with TAAR1 antagonist | AID 651785 | inhibition, % at 3 µM | TAAR1-expressing cells, fluorescence antagonist read-out | 40% of 2,400 active; in the data active = inhibition above about 49%;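 also: CHO-Ga16 host cells challenged with agonist PEA near its EC80; 0% = agonist at EC80 plus vehicle and 100% = vehicle with no agonist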
Ga16 ag counter = nonselective Ga16 agonist in TAAR1 antagonist counter-screen. shares compounds with TAAR1 antagonist. Ga16-expressing cells, calcium fluorescence, agonist counterscreen. activation, % at 3 µM. 18% of 2,400 active. AID 651953; in the data active = activation above about 12%;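 also: 0% = vehicle wells and 100% = saturating stimulus response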
TAAR1 ag count = TAAR1 agonism, antagonist counter-screen | hTAAR1 cell line, fluorescence activation, agonist mode | activation, % at 3 µM | shares compounds with TAAR1 antagonist | AID 651955 | 2% of 2,400 active; in the data active = activation above about 37%;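 also: CHO cells stably expressing TAAR1 with calcium dye readout; 0% = DMSO vehicle and 100% = full agonist response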
Starred values were filed as active, the others as inactive.

How did CCCCNC(=O)c1ccccc1SCC(=O)NC1CCCCCCC1 do in these assays?
TAAR1 ag: -1.1; ANO1 activ: inactive; CRFBP-R2 agonist: 0.0; TAAR1 antagonist: 17.0; CRFBP-R2 block: 3.5

What do the screens show for `O=S1(=O)CC(N2CCC(c3ccccc3)CC2)CN1Cc1ccccc1` (stereo unspecified)?
TAAR1 ag: 1.4; TAAR1 antagonist: -22.7

What do the screens show for `O=C(c1cccnc1)N1CCc2ccccc21`?
ANO1 block: inactive; TAAR1 ag: 4.9; ANO1 activ: inactive; CRFBP-R2 agonist: -2.3; TAAR1 antagonist: 12.2; CRFBP-R2 block: 4.4

Results for O=c1[nH]c(=O)n(Cc2ccc(Oc3ccccc3)cc2)cc1Br ?
ANO1 block: inactive; TAAR1 ag: 9.3; ANO1 activ: inactive; TAAR1 antagonist: 15.6

What do the screens show for `COc1ccc(NC(=O)CN2CCN(c3c(C)cc(C)cc3C)CC2)cc1`?
ANO1 block: inactive; TAAR1 ag: -2.0; ANO1 activ: inactive; CRFBP-R2 agonist: -1.4; TAAR1 antagonist: 12.8; CRFBP-R2 block: 6.7

Results for O=C(Nc1cccc(-c2cnc3ccccc3n2)c1)C1CC(=O)N(c2ccccc2)C1 (stereo unspecified) ?
ANO1 block: inactive; TAAR1 ag: 19.6; ANO1 activ: inactive; CRFBP-R2 agonist: 0.5; TAAR1 antagonist: 80.2*; CRFBP-R2 block: -10.8; nonsel antag count: 45.4*; TAAR1 antag conf: 62.6*; Ga16 ag counter: 15.6*; TAAR1 ag count: 17.5

What do the screens show for `O=C(CN1C(=O)/C(=C/c2ccccc2F)Sc2ccccc21)NCCCN1CCOCC1`?
ANO1 block: inactive; TAAR1 ag: 1.1; ANO1 activ: inactive; CRFBP-R2 agonist: 6.5; TAAR1 antagonist: 8.0; CRFBP-R2 block: 5.7

Results for CCN(C(=O)c1cnc(N2CCN(c3ncccn3)CC2)c2ccccc12)c1cccc(Cl)c1 ?
ANO1 block: 100*; TAAR1 ag: 13.0; ANO1 activ: inactive; CRFBP-R2 agonist: 1.0; TAAR1 antagonist: 49.9*; CRFBP-R2 block: -12.8; nonsel antag count: 26.6*; TAAR1 antag conf: 31.0; Ga16 ag counter: 4.0; TAAR1 ag count: 5.8

Results for CCOC(=O)c1c(C)[nH]c(C(=O)N/N=C/c2cccc(OC)c2)c1C ?
ANO1 block: inactive; TAAR1 ag: 17.0; ANO1 activ: inactive; CRFBP-R2 agonist: -2.0; TAAR1 antagonist: 55.0*; CRFBP-R2 block: -33.7; nonsel antag count: 20.8; TAAR1 antag conf: 41.3; Ga16 ag counter: 11.5; TAAR1 ag count: 12.4

Results for O=C(OCC#CCSc1nnc(-c2cccc3ccccc23)o1)c1cccc2[nH]ccc12 ?
TAAR1 ag: 11.0; ANO1 activ: inactive; CRFBP-R2 agonist: 0.6; TAAR1 antagonist: 51.2*; CRFBP-R2 block: -0.3; nonsel antag count: 15.8; TAAR1 antag conf: 25.4; Ga16 ag counter: 2.1; TAAR1 ag count: 0.4
